Source: PubChem BioAssay (Sanford-Burnham Center for Chemical Genomics)
Most compounds without a hit are left out; they make up all but 1.4% or so of the library.
CendR NRP1 mod – modulators of CendR peptide binding to NRP-1, primary screen, biochemical, fluorescence polarization, uHTS; Neuropilin-1 (Homo sapiens), O14786; FAM-RPARPAR peptide binding to NRP-1; inhibition, % at 25 µM; actives 0.85% (n = 360,000); AID 602438, 2012;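 active = inhibition or corrected inhibition above about 18%, plus a signal ratio from 0.5 to 1.5, limit read from the data, passing the limit was not always enough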
SKN-1 inh – suppressors of acrylamide-induced Pgst-4::GFP reporter in worms, primary screen, SKN-1 inhibitor project, whole organism, uHTS, GFP/RFP fluorescence ratio, strain VP596; AID 624304, 2012; C. elegans VP596 Pgst-4::GFP/RFP ratio, 24 h; inhibition, % at 21.8 µM; actives 0.49% (n = 360,000);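 active = interference check ratio from 0.5 to 1.5 plus GFP to RFP signal ratio inhibition reaching or exceeding a fixed threshold, cut at about 30% in these data, passing the limit was not always enough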
MT1-MMP act inh – blockers of MT1-MMP proenzyme processing, primary screen, HT1080 RFP-PRO-GFP cells, GFP/RFP fluorescence | actives 0.061% (n = 360,000) | GFP/RFP ratio change, % at 20 µM | GFP/RFP ratio fluorescence, overnight; percent of plate control window, DMSO zero;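 active = GFP/RFP ratio change of at least 30% with cell ATP level not reduced by more than half and red fluorescence within 50% of control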
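Assay system: HT1080 RFP-PRO-GFP cells. Benchmarks: DMSO vehicle wells and RFP-L50D-GFP reporter cell wells. Times: overnight cell settling, then overnight compound exposure, 37 °C, 5% CO2. Compound: 20 µM single dose, 1% DMSO. Read-out basis: GFP/RFP fluorescence ratio.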
iPSC survival up – enhancers of single-cell hiPSC survival, primary screen, ATPlite luminescence; 100% = ROCK inhibitor wells, 0% = DMSO; survival enhancement, % at 20 µM; actives 0.044% (n = 360,000); AID 602274, 2012; in the data active = survival enhancement above about 18%;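 also: cells exposed to compounds for 16 hours before the ATP read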
Active calls of the source: *.

How did Cc1ccc(CC(=O)Nc2ccncc2)cc1 do in these assays?
CendR NRP1 mod: -4; SKN-1 inh: -7; MT1-MMP act inh: 2; iPSC survival up: -1

How did O=C(CN1C(=O)c2ccccc2C1=O)Nc1cccc(S(=O)(=O)Nc2ccccc2Cl)c1 do in these assays?
CendR NRP1 mod: 33*; SKN-1 inh: -7; iPSC survival up: -2

How did Cc1ccc(C)c(-n2c(SCC(=O)NC(C(=O)O)C(C)C)nnc2-c2cccc(Cl)c2)c1 (stereo not drawn) do in these assays?
CendR NRP1 mod: 26*; SKN-1 inh: 4; MT1-MMP act inh: -1; iPSC survival up: 0

What do the screens show for `COc1ccc(N2C(=NC(=O)C(C)Oc3ccccc3)SC3CS(=O)(=O)CC32)cc1` (stereo not drawn)?
CendR NRP1 mod: 28*; SKN-1 inh: 8; MT1-MMP act inh: -3; iPSC survival up: 0

What do the screens show for `Cn1c(=O)c(C(=O)NCc2ccccc2Cl)c(O)c2ccccc21`?
CendR NRP1 mod: -2; SKN-1 inh: 15; MT1-MMP act inh: -1; iPSC survival up: 0

What do the screens show for `COC(=O)C1N[C@@H]([C@@H](NC(=O)COc2ccccc2)C(=O)NC2CC2)SC1(C)C` (stereo partly drawn)?
CendR NRP1 mod: 31*; SKN-1 inh: 11; MT1-MMP act inh: 3; iPSC survival up: -1

How did COc1ccc(NC(=S)NNC(=O)CCn2cc([N+](=O)[O-])cn2)cc1 do in these assays?
CendR NRP1 mod: 30*; SKN-1 inh: 2; MT1-MMP act inh: 3; iPSC survival up: 0

Results for Cc1ccc(-n2ncc3c(SCC(=O)NNC(=O)c4ccco4)ncnc32)cc1 ?
CendR NRP1 mod: 11; SKN-1 inh: 1; MT1-MMP act inh: -6; iPSC survival up: -5

What do the screens show for `CCCCOC(=O)n1c(=O)oc2ccccc21`?
CendR NRP1 mod: -5; SKN-1 inh: 0; MT1-MMP act inh: 7; iPSC survival up: -2

How did Cc1cc(C(=O)N2CCCC(N3CCN(c4cccc(Cl)c4)CC3)C2)nn1C (stereo not drawn) do in these assays?
CendR NRP1 mod: 30*; SKN-1 inh: -1; MT1-MMP act inh: -1; iPSC survival up: 0

Results for CCOc1ccc(-c2onc(C(F)(F)F)c2-c2cscn2)c(O)c1 ?
CendR NRP1 mod: 27*; SKN-1 inh: 10; MT1-MMP act inh: 1; iPSC survival up: 0

What do the screens show for `C=CCN(Cc1nc(-c2ccc(OC)cc2)no1)C(=O)c1ccc2c(c1)OCO2`?
CendR NRP1 mod: 8; SKN-1 inh: -5; MT1-MMP act inh: 2; iPSC survival up: 1

How did COc1ccccc1CN1CCNC(=O)C1CC(=O)NCCC1=CCCCC1 (stereo not drawn) do in these assays?
CendR NRP1 mod: -6; SKN-1 inh: -4; MT1-MMP act inh: -4; iPSC survival up: -1

How did COc1ccc(S(=O)(=O)Nc2ccc3c(c2)C(=O)N([C@H](C)CO)C[C@H](C)[C@@H](CN(C)S(=O)(=O)c2cn(C)cn2)OCCCC[C@H](C)O3)cc1 do in these assays?
CendR NRP1 mod: -7; SKN-1 inh: 4; MT1-MMP act inh: 1; iPSC survival up: 5

How did NC(=O)Cc1ncc(C(F)(F)F)cc1Cl do in these assays?
CendR NRP1 mod: -3; SKN-1 inh: -18; MT1-MMP act inh: -1; iPSC survival up: 1

Results for O=C1CC(N2CCN(c3nc4ccccc4s3)CC2)C(=O)N1c1ccc(F)cc1 (stereo not drawn) ?
CendR NRP1 mod: 1; SKN-1 inh: 16; MT1-MMP act inh: 1; iPSC survival up: 7

Results for O=C(O)c1ccccc1NS(=O)(=O)c1ccc(NNC(=S)Nc2ccc(OC(F)F)cc2)c([N+](=O)[O-])c1 ?
CendR NRP1 mod: 26*; SKN-1 inh: 1; MT1-MMP act inh: 8; iPSC survival up: 0

What do the screens show for `Nc1nc(SCC(=O)N2CCOCC2)[nH]c(=O)c1-c1ccccc1`?
CendR NRP1 mod: 4; SKN-1 inh: -2; MT1-MMP act inh: 0; iPSC survival up: -1

What do the screens show for `O=C(NNC(=S)Nc1ccc(Br)cc1)c1cccnc1`?
CendR NRP1 mod: 8; SKN-1 inh: 2; MT1-MMP act inh: 2; iPSC survival up: -1

How did Cc1noc(C)c1C(=O)OCC(=O)NCc1ccccc1 do in these assays?
CendR NRP1 mod: 24*; SKN-1 inh: 9; MT1-MMP act inh: 4; iPSC survival up: 0

How did Cc1ccc(SCC(=O)OCC(=O)N(CCC#N)c2ccccc2)cc1 do in these assays?
CendR NRP1 mod: 31*; SKN-1 inh: -2; MT1-MMP act inh: -2; iPSC survival up: 0
